Consider three compounds from publication PMC8952960 (Nature chemistry, 2021).

Assay [1] has as its target preformed Ku70-Ku80 complex (Homo sapiens, UniProt P12956). Briefly: treatment of preformed Ku70-Ku80 complex. To be noted: 1 h, 23 °C. The class given is biochemical. An outline of the steps: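 Lysates of HEK293T cells co-expressing WT Ku80 with WT or K351R Ku70 were first anti-Flag co-immunoprecipitated (1 h, 4 °C). The captured complex was then exposed to test compound or DMSO at the stated concentrations (1 h, 23 °C), washed, and analysed by Western blot. Blots represent four independent experiments.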

Another assay has as its target K351 of XRCC6 (Ku70) (Homo sapiens, UniProt P12956). Put plainly: competitive isoTOP-ABPP, XRCC6. Type of assay: binding. The essentials: (§1)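 Human cancer cell (MDA-MB-231, Ramos) soluble or membrane fractions at 1.8 mg·mL⁻¹, or live cells, were exposed to test compound or DMSO. Proteomes were then labelled with lysine probe 1 (100 µM, 1 h, 23 °C). Compound samples were clicked to light and DMSO samples to heavy TEV-biotin tags, then streptavidin-enriched, trypsinised, TEV-released and analysed by MS. R was taken as the median peptide ratio per lysine.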

Assay [2] has as its target K351R mutant of Ku70 with Ku80 (Homo sapiens, UniProt P12956, K351R). Briefly: Ku70/Ku80 heterodimerization assay, K351R mutant of Ku70. Type of assay: biochemical. The essentials:
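FLAG-Ku70 (WT or K351R) HEK293T lysates were sonicated in 1% NP-40 buffer with protease inhibitors and normalised to 1.0 mg·mL⁻¹. They were treated with test compound or DMSO (1 h, 23 °C), then mixed with WT Ku80 lysate (1.0 mg·mL⁻¹, 1 h, 23 °C). Anti-FLAG co-IP (1 h, 4 °C) and four washes in 0.2% NP-40 buffer followed, with anti-HA immunoblot read-out.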

The next assay concerns the target Ku70/Ku80 heterodimer (Homo sapiens, UniProt P12956). Put plainly: Ku70/Ku80 heterodimerization assay. To be noted: pre-treatment of recombinantly expressed Ku70. Type of assay: biochemical.
A further assay concerns the target T1, K53 of GSTT2B (Homo sapiens, UniProt P0CG30).
T1 sequence (P0CG30 1-244): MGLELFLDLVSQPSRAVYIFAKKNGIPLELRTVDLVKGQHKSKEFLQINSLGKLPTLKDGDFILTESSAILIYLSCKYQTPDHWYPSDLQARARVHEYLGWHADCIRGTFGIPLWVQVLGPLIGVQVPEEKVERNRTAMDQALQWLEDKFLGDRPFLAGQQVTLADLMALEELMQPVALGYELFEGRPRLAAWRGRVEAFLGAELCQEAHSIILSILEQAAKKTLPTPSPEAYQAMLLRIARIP
Put plainly: competitive isoTOP-ABPP. Type of assay: binding. An outline of the steps:
as §1

For the next assay, the target named is T2, WT-CPOX (K404) (Homo sapiens, UniProt P36551).
T2 sequence (P36551 111-454): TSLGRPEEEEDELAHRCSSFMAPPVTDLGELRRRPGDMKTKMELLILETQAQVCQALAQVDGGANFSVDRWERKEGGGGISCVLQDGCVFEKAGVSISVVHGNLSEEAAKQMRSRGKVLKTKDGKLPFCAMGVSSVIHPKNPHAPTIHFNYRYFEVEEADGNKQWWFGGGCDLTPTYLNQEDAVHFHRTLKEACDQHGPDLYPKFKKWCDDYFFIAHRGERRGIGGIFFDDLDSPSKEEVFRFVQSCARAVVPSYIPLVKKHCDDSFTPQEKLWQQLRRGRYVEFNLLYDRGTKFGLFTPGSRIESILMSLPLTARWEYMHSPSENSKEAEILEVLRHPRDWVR
Type of assay: binding. To be noted: compounds 50 µM, 1 h; gel-ABPP.

For the next assay, the target named is T3, K404 of CPOX (Homo sapiens, UniProt P36551).
T3 sequence (P36551 111-454): T2 sequence (P36551 111-454)
Briefly: competitive isoTOP-ABPP with probe P1, CPOX lysines. The class given is binding. To be noted: R ≥ 4 defines liganded. An outline of the steps:
as §1

Sequence of Ku70/Ku80 heterodimer (P12956 whole entry, one chain of several): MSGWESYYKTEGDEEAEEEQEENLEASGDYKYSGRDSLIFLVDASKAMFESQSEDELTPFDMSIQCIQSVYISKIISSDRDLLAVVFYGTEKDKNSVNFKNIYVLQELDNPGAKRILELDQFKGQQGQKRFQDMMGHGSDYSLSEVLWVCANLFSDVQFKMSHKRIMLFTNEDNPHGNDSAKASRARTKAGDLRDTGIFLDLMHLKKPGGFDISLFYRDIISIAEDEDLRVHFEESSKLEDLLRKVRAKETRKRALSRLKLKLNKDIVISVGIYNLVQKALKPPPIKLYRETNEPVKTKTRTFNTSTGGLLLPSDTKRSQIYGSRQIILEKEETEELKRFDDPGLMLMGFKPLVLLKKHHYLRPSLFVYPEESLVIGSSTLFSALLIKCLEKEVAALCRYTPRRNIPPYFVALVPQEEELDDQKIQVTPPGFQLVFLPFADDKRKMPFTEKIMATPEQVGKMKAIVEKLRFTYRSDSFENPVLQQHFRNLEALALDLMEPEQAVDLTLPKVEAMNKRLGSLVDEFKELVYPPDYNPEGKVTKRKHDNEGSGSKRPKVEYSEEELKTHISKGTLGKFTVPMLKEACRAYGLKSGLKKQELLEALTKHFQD
Sequence of K351 of XRCC6 (Ku70) (P12956 whole entry): as the sequence (P12956 whole entry, one chain of several) above
Sequence of preformed Ku70-Ku80 complex (P12956 whole entry, one chain of several): as above
Sequence of K351R mutant of Ku70 with Ku80 (P12956 whole entry K351R): as the sequence (P12956 whole entry, one chain of several) above, with K351R counted along it

Take `O=c1[nH]c2ccccc2c(=O)o1` [Compound 11e]: in assay [1], the “effect on preformed Ku70-Ku80 complex” value is given as “does not block”. Besides, the “liganding of K351 of XRCC6” value on K351 of XRCC6 (Ku70) is “liganded”. Moreover, the “blockade of co-immunoprecipitation of K351R mutant of Ku70 with Ku80” value in assay [2] is “Neither 11e nor 33e blocked”. For the same compound, on Ku70/Ku80 heterodimer, the “blockade of Ku70 co-immunoprecipitation with Ku80” value is “blocked co-immunoprecipitation with Ku80 in a concentration-dependent manner”.
With `O=C(ON1C(=O)c2ccccc2C1=O)c1cc(C(F)(F)F)cc(C(F)(F)F)c1` [Compound 12a], the “engagement of K53 of GSTT2B by chemical proteomics” value on K53 of GSTT2B is “engaged”.
For `O=Cc1c(O)cc(O)cc1O` [Compound 28p], the “blockade of P4 labelling of WT-CPOX” value at WT-CPOX (K404) was “partially blocked”. Moreover, the “R value (DMSO/compound) for K404 of CPOX” value on K404 of CPOX was found to be 3.3.
